High-throughput results as filed in PubChem BioAssay.
GAA850 FXN act: FXN promoter activators, primary screen, cell-based, luciferase luminescence, HEK293 lucGAA850 | HEK293 lucGAA850 FXN promoter luciferase reporter, 24 h; percent of 10 µM SAHA response | activation, % at 6 µM | 0.56% of 360,000 active | AID 540364, 2011;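 active = activation above the average of all compounds screened plus 3 SD, cutoff fixed separately per campaign, cut at about 7.5% in these data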
AHR activator: AHR activators, primary screen, cell-based, luminescence, luciferase reporter, human. AHR-responsive luciferase reporter cells. Aryl hydrocarbon receptor (Homo sapiens), P35869. 2.5% of 320,000 active. activation, % at 5 µM. AID 2796, 2010; in the data active = activation above about 47%
ABCB6 inh 2: ABCB6 transporter inhibitors, primary screen, K562-ABCB6 cells, flow cytometry, MLPCN library. ATP-binding cassette sub-family B member 6 (Homo sapiens), Q9NP58. K562-ABCB6 porphyrin accumulation, 1 h; active compounds read low. fluorescence ratio to DMSO, % at 10 µM. 0.19% of 360,000 active;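 active = fluorescence ratio to DMSO below 75%, the collection mean minus 3 SD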;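 also: signal is porphyrin accumulated inside mitochondria; lower ratio means ABCB6 inhibition with less porphyrin fluorescence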
Target sequence (Q9NP58 whole entry, looked up): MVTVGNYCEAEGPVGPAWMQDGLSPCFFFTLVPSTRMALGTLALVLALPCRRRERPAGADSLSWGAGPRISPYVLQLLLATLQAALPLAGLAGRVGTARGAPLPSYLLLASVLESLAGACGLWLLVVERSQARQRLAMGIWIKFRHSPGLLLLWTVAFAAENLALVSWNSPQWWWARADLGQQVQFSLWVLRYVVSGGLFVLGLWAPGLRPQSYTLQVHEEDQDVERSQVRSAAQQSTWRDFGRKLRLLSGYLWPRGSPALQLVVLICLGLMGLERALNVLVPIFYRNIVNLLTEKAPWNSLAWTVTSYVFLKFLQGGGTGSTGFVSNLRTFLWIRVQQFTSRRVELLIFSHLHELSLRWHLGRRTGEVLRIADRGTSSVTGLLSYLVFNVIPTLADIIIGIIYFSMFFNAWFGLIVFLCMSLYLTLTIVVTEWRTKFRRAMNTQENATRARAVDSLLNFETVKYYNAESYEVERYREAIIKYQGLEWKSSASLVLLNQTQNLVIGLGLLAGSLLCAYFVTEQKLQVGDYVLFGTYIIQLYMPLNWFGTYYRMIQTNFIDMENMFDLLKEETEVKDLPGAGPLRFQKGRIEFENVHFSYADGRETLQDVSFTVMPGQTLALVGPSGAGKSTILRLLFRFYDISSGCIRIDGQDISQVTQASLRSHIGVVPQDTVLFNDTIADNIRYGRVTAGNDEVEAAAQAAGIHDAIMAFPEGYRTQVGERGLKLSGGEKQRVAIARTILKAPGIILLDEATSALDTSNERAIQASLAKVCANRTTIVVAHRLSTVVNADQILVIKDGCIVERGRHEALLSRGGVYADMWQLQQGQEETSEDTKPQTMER
STAT3 act: IL-6 driven STAT3 reporter potentiators, primary screen, U3A cells, luciferase, luminescence, MLSCN library. IL-6 STAT3-luciferase reporter; 100% = signal with IL-6 EC80 alone. activation (% of control), % at 5.6 µM. 0.91% of 190,000 active;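 active = activation above the screen-wide mean of compound activation plus 3 SD, cut at about 130% in these data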
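system = STAT3-luciferase reporter U3A cells | reagent = IL-6 stimulus at 33 ng/mL final | timing = 1 h compound pre-exposure, 6 h IL-6 stimulation, 37 °C | measured by = luminescence | evaluation = % activation versus median of IL-6-stimulated wells | control set = IL-6-only wells as 100% reference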
GAA30 FXN cntr: GAA30 FXN promoter activators, confirmation, counter-screen for GAA850 frataxin promoter activator project, cell-based, luminescence, HEK293, lucGAA30, triplicate. shares compounds with GAA850 FXN act. HEK293 lucGAA30 FXN promoter luciferase, 24 h; DMSO = 0%, 5 µM ipriflavone = 100%. activation, % at 6 µM. 66% of 1,900 active. AID 588350, 2011;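 active = mean activation above the mean of solvent-only control wells plus 3 SD, cut at about 22% in these data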;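 also: counterscreen of GAA850 promoter hits where activity marks nonselective or luminescence artifacts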
GAA850 confirm: FXN GAA850 promoter activators in reporter cells, confirmation, cell-based, luminescence, HEK293 lucGAA850, triplicate. shares compounds with GAA850 FXN act. HEK293 lucGAA850 FXN promoter luciferase reporter, 24 h; 100% = activation by SAHA. activation, % at 6 µM. 86% of 1,900 active;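 active = mean activation above a set limit taken from the primary screen, cut at about 8% in these data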
Large screens that a line does not name were inactive (follow-up assays come after a bar, where shown). A selection: hits, their analogues and other compounds. The true share with any hit is near 3.3%.

C[C@H](CO)N1C[C@H](C)[C@H](CN(C)S(=O)(=O)c2ccccc2)Oc2ccc(NC(=O)NC3CCCCC3)cc2CC1=O	GAA850 FXN act 8.5 (no result: STAT3 act) | GAA30 FXN cntr inactive | GAA850 confirm 9.2
Cc1ccc2oc(-c3cccc(NC(=S)NC(=O)c4cccs4)c3)nc2c1	none
Oc1ccc(-c2csc(Nc3ccccn3)n2)cc1O	GAA850 FXN act 13 (no result: STAT3 act) | GAA30 FXN cntr 96 | GAA850 confirm 56
COc1ccc(NC(=O)CC2C(=O)NCCN2C(=O)c2ccccc2)cc1 (stereo not drawn)	none (no result: STAT3 act)
C/C(=N\Nc1nc2ccccc2[nH]1)c1ccc(C)o1	GAA850 FXN act 8.4, AHR activator 77 | GAA30 FXN cntr 121 | GAA850 confirm 36
O=C(CN1CCN(Cc2ccc(F)cc2)C1=O)NCc1cccs1	none (no result: STAT3 act)
Cc1cccc(-n2cc(-c3ccccc3)c3c(=O)[nH]cnc32)c1	GAA850 FXN act 8.9 | GAA30 FXN cntr 23 | GAA850 confirm 11
Clc1ccc(CN(Cc2ccccc2)C(c2cccs2)c2nnnn2C2CCCC2)cc1 (stereo not drawn)	none
COCC(=O)NCCc1nc2ccccc2[nH]1	GAA850 FXN act 16 | GAA30 FXN cntr 22 | GAA850 confirm 7.9
CCCCNC1=CC(=O)C(NCCCC)=CC1=O	none (no result: AHR activator, STAT3 act)
CC1Oc2ccccc2C=C1/C=N/Nc1ccc(C(=O)O)cc1 (stereo not drawn)	GAA850 FXN act 10 (no result: STAT3 act) | GAA30 FXN cntr 97 | GAA850 confirm 38
O=C(CSc1nnc(SCC(=O)NCc2ccc3c(c2)OCO3)s1)NCc1ccc2c(c1)OCO2	none (no result: AHR activator)
O=C1[C@H](Cc2ccccc2)NCC=CC[C@H](c2ccco2)N1Cc1ccccc1	GAA850 FXN act 11 (no result: AHR activator, STAT3 act) | GAA30 FXN cntr inactive | GAA850 confirm inactive
NC(=O)C1CCN(C(=O)c2ccc3ccccc3c2)CC1	none (no result: STAT3 act)
COC(=O)/C(=C/c1c[nH]c2ccccc12)NC(C)=O	none
COc1cccc(C(=O)c2sc(NC(C)C)nc2N)c1	GAA850 FXN act 12 | GAA30 FXN cntr 69 | GAA850 confirm 89
CC(=NNC(=S)Nc1ccccc1Cl)c1ccccn1	GAA850 FXN act 14 (no result: AHR activator, STAT3 act) | GAA30 FXN cntr inactive | GAA850 confirm 25
CC(C)(C)n1nnnc1C(c1cccs1)N(Cc1ccc(Cl)cc1)CC1CCCO1 (stereo not drawn)	GAA850 FXN act 7.8 | GAA30 FXN cntr inactive | GAA850 confirm 17
CCOC(=O)CNc1c(-c2ccc(OC)cc2)nc2ccc(Cl)cn12	GAA850 FXN act 8.0 | GAA30 FXN cntr 92 | GAA850 confirm 25
CCOC(=O)Cc1csc(NC(=O)NC2(C(F)(F)F)Oc3ccc(Cl)cc3O2)n1 (stereo not drawn)	GAA850 FXN act 8.5 | GAA30 FXN cntr 44 | GAA850 confirm 17
Cc1cccnc1Nc1nc(-c2ccc(O)c(O)c2)cs1	GAA850 FXN act 14 | GAA30 FXN cntr 107 | GAA850 confirm 50
O=C(O)CC1S/C(=N\N=C2\C(=O)Nc3ccccc32)N(c2ccc(O)cc2)C1=O (stereo not drawn)	none (no result: STAT3 act)
O=[N+]([O-])c1cc(/C=N\O)ccc1Oc1ccc(F)cc1	GAA850 FXN act 9.4 | GAA30 FXN cntr 51 | GAA850 confirm 25
Cc1ccc(C(=O)NCc2nc3ccccc3[nH]2)o1	none (no result: STAT3 act)
CC(C)c1cc(=O)n2c(nc3ccccc32)[nH]1	none (no result: STAT3 act)
O=C1COc2ccc(C(=O)c3ccccc3)cc2CN1	none
CCN(CC)C(=O)c1sc(NC(=O)c2cccc([N+](=O)[O-])c2)c(C#N)c1C	none
CC(=O)c1ccc(N(C(=O)Cc2c[nH]c3ccccc23)C(C(=O)NC2CCCCC2)c2cccs2)cc1 (stereo not drawn)	none
COc1ccc(-c2nc(N=Nc3ccc(O)cc3)n[nH]2)cc1	none
N#C/C(=N\Nc1ccc(Cl)cc1)C(=N)N1CCCCCC1	GAA850 FXN act 12 | GAA30 FXN cntr 130 | GAA850 confirm 49
CC1=NN(C(=O)c2ccc(Cn3nc(C)cc3C)o2)C(O)(C(F)(F)F)C1 (stereo not drawn)	none
CCN1CCCC1CNC(=O)c1ccc2c(c1)NC(=O)/C(=C\c1ccc(OC)c(OC)c1)S2 (stereo not drawn)	GAA850 FXN act 7.7 (no result: STAT3 act) | GAA30 FXN cntr inactive | GAA850 confirm inactive
O=C(Nc1ncnc2sc3c(c12)CCCCC3)c1ccco1	GAA850 FXN act 12 | GAA30 FXN cntr inactive | GAA850 confirm inactive
Cc1cc(O)ccc1N/C=C/c1onc(C)c1[N+](=O)[O-]	GAA850 FXN act 9.1 | GAA30 FXN cntr 122 | GAA850 confirm 39
O=C(Nc1cccnc1Cl)c1ccc2c(Cl)c3c(nc2c1)CCC3	GAA850 FXN act 7.7 (no result: AHR activator) | GAA30 FXN cntr 113 | GAA850 confirm 30
CCOc1ccc(NC(=O)c2ccc(OC)cc2)cc1	none
CCSc1nnc(NC(=O)C2CC(=O)N(Cc3ccc(C)cc3)C2)s1 (stereo not drawn)	none
Cc1cc(C)n2nc(N)c(N=Nc3cccc(Cl)c3)c2n1	none
Cc1cc(-c2cc(C(=O)NCc3ccccc3)on2)nc(S(C)(=O)=O)n1	GAA850 FXN act 9.7 (no result: STAT3 act) | GAA30 FXN cntr 50 | GAA850 confirm 26
Cc1ccc(Nc2nc(N)nc(CSc3nc4ccccc4s3)n2)cc1	GAA850 FXN act 11 | GAA30 FXN cntr 40 | GAA850 confirm 22
COc1cc(NC(=O)c2cccnc2)c(OC)cc1NC(=O)c1ccc(Br)cc1	none (no result: STAT3 act)
CC(=O)Nc1ccc(N(CC(O)Cn2c3ccccc3c3ccccc32)S(=O)(=O)c2ccc(C)cc2)cc1 (stereo not drawn)	GAA850 FXN act 16 | GAA30 FXN cntr inactive | GAA850 confirm 12
c1ccc(C2c3[nH]c4ccccc4c3CCN2Cc2cccn2-c2ccccn2)nc1 (stereo not drawn)	none (no result: STAT3 act)
O=C(c1ccc(Br)cc1)c1sc(N2CCOCC2)nc1-c1ccccc1	none
Cc1ccnc(Nc2nc(-c3ccc(O)c(O)c3)cs2)c1	GAA850 FXN act 17, AHR activator 55 (no result: STAT3 act) | GAA30 FXN cntr 91 | GAA850 confirm 42
